Results taken from ChEMBL document CHEMBL1140702, “New celecoxib derivatives as anti-inflammatory agents” (J Med Chem, 2008).

What was measured:
Rattus norvegicus [1] = assay: Increase in body weight in acetic acid-induced chronic gastric ulcer Wistar rat at 2.0 mg/kg, po; format: functional, Stomach
Procedure, shortened: (§1)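 Chronic ulcer (Okabe method): under ether anesthesia, male Wistar rats (150–170 g) had 0.05 mL 20% acetic acid injected into the submucosa of the anterior glandular stomach wall via laparotomy. Oral dosing with methylcellulose vehicle control. Killed after 12 days. Ulcer area taken as length × width (mm²); body-weight change recorded.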

Rattus norvegicus [2] = assay: Effect on acetic acid-induced chronic gastric ulcer Wistar rat assessed as area of ulcer at 2.0 mg/kg, po; format: functional, Stomach; procedure, shortened: as §1
Rattus norvegicus [3] = assay: Antiinflammatory activity in Wistar rat assessed as inhibition of carrageenan-induced paw edema at 10 mg/kg, po after 6 hrs relative to celecoxib; format: functional; details: for inhibition in vivo at 10 mg/kg: Rattus norvegicus, Wistar, po, 6 h
Procedure, shortened: (§2)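 Male Wistar rats (140–150 g; n = 6–12/group) given 50 µL of 1% carrageenan subcutaneously into the right hind paw subplantar region. Oral test doses. Edema is the pre- versus post-treatment volume difference (mL), read by water-displacement plethysmometer.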

Rattus norvegicus [4] = assay: Antiinflammatory activity in Wistar rat assessed as inhibition of carrageenan-induced paw edema at 10 mg/kg, po after 4 hrs relative to celecoxib; format: functional; details: for inhibition in vivo at 10 mg/kg: Rattus norvegicus, Wistar, po, 4 h; procedure, shortened: as §2
Rattus norvegicus [5] = assay: Antiinflammatory activity in Wistar rat assessed as inhibition of carrageenan-induced paw edema at 10 mg/kg, po after 7 hrs relative to celecoxib; format: functional; details: for inhibition in vivo at 10 mg/kg: Rattus norvegicus, Wistar, po, 7 h; procedure, shortened: as §2
Rattus norvegicus [6] = assay: Analgesic activity in acute model Wistar rat assessed as reversal of carrageenan-induced hind paw edema at 10 mg/kg, po after 60 mins by mechanical hyperalgesia test relative to celecoxib; format: functional
Procedure, shortened: (§3)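 Randall-Selitto test: male Wistar rats (140–190 g; n = 8–12/group), carrageenan injected subcutaneously in the subplantar right hind paw. Basal paw-withdrawal pressure threshold (g) measured before carrageenan, then after oral dosing at 30, 60, 120 and 180 min. Maximal threshold reduction develops 2–3 h post-injection. Analgesia expressed as % reversal of hyperalgesia.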

Rattus norvegicus [7] = assay: Analgesic activity in chronic model Wistar rat assessed as reversal of carrageenan-induced hind paw edema at 30 mg/kg, po after 30 mins by mechanical hyperalgesia test relative to celecoxib; format: functional; procedure, shortened: as §3
Rattus norvegicus [8] = assay: Antiinflammatory activity in Wistar rat assessed as inhibition of carrageenan-induced paw edema after 4 hrs; format: functional
Rattus norvegicus [9] = assay: Increase in body weight in acetic acid-induced chronic gastric ulcer Wistar rat at 30 mg/kg, po; format: functional, Stomach; procedure, shortened: as §1
Rattus norvegicus [10] = assay: Analgesic activity in chronic model Wistar rat assessed as reversal of carrageenan-induced hind paw edema at 30 mg/kg, po after 120 mins by mechanical hyperalgesia test relative to celecoxib; format: functional; procedure, shortened: as §3
Rattus norvegicus [11] = assay: Analgesic activity in chronic model Wistar rat assessed as reversal of carrageenan-induced hind paw edema at 30 mg/kg, po after 180 mins by mechanical hyperalgesia test relative to celecoxib; format: functional; procedure, shortened: as §3
Rattus norvegicus [12] = assay: Inhibition of ethanol-induced gastric mucosal damage in Wistar rat assessed as ulcer index at 30 mg/kg, po; format: functional, Gastric mucosa
Procedure, shortened: (§4)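 After 24 h fasting, male Wistar rats (140–160 g; n = 10) received oral 0.5 mL acidified ethanol (98% ethanol in 200 mmol/l HCl), with oral test doses and methylcellulose vehicle. Stomachs removed 1 h later and scored blind on a 0–4 scale. Lesion index = lesion number × severity. % inhibition calculated against control lesion index.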

Rattus norvegicus [13] = assay: Antiinflammatory activity in Wistar rat assessed as inhibition of carrageenan-induced paw edema
Rattus norvegicus [14] = assay: Inhibition of ethanol-induced gastric mucosal damage in Wistar rat assessed as ulcer index at 15 mg/kg, po; format: functional, Gastric mucosa; procedure, shortened: as §4
Rattus norvegicus [15] = assay: Inhibition of ethanol-induced gastric mucosal damage in Wistar rat at 30 mg/kg, po; format: functional; details: Gastric mucosa; procedure, shortened: as §4
Rattus norvegicus [16] = assay: Analgesic activity in chronic model Wistar rat assessed as reversal of carrageenan-induced hind paw edema at 10 mg/kg, po after 30 mins by mechanical hyperalgesia test relative to celecoxib; format: functional; procedure, shortened: as §3
Rattus norvegicus [17] = assay: Analgesic activity in chronic model Wistar rat assessed as reversal of carrageenan-induced hind paw edema at 30 mg/kg, po after 60 mins by mechanical hyperalgesia test relative to celecoxib; format: functional; procedure, shortened: as §3
Rattus norvegicus [18] = assay: Effect on acetic acid-induced chronic gastric ulcer Wistar rat assessed as area of ulcer at 30 mg/kg, po; format: functional, Stomach; procedure, shortened: as §1
Rattus norvegicus [19] = assay: Analgesic activity in acute model Wistar rat assessed as reversal of carrageenan-induced hind paw edema at 30 mg/kg, po after 180 mins by mechanical hyperalgesia test relative to celecoxib; format: functional; procedure, shortened: as §3
Rattus norvegicus [20] = assay: Inhibition of ethanol-induced gastric mucosal damage in Wistar rat at 60 mg/kg, po; format: functional; details: Gastric mucosa; procedure, shortened: as §4
Rattus norvegicus [21] = assay: Analgesic activity in acute model Wistar rat assessed as reversal of carrageenan-induced hind paw edema at 10 mg/kg, po after 120 mins by mechanical hyperalgesia test relative to celecoxib; format: functional; procedure, shortened: as §3
Rattus norvegicus [22] = assay: Inhibition of ethanol-induced gastric mucosal damage in Wistar rat at 15 mg/kg, po; format: functional; details: Gastric mucosa; procedure, shortened: as §4
Rattus norvegicus [23] = assay: Analgesic activity in chronic model Wistar rat assessed as reversal of carrageenan-induced hind paw edema at 10 mg/kg, po after 120 mins by mechanical hyperalgesia test relative to celecoxib; format: functional; procedure, shortened: as §3
Rattus norvegicus [24] = assay: Inhibition of ethanol-induced gastric mucosal damage in Wistar rat assessed as ulcer index at 60 mg/kg, po; format: functional, Gastric mucosa; procedure, shortened: as §4
Rattus norvegicus [25] = assay: Analgesic activity in acute model Wistar rat assessed as reversal of carrageenan-induced hind paw edema at 30 mg/kg, po after 60 mins by mechanical hyperalgesia test relative to celecoxib; format: functional; procedure, shortened: as §3
Rattus norvegicus [26] = assay: Analgesic activity in chronic model Wistar rat assessed as reversal of carrageenan-induced hind paw edema at 10 mg/kg, po after 60 mins by mechanical hyperalgesia test relative to celecoxib; format: functional; procedure, shortened: as §3
Rattus norvegicus [27] = assay: Analgesic activity in acute model Wistar rat assessed as reversal of carrageenan-induced hind paw edema at 10 mg/kg, po after 180 mins by mechanical hyperalgesia test relative to celecoxib; format: functional; procedure, shortened: as §3
Rattus norvegicus [28] = assay: Analgesic activity in acute model Wistar rat assessed as reversal of carrageenan-induced hind paw edema at 30 mg/kg, po after 120 mins by mechanical hyperalgesia test relative to celecoxib; format: functional; procedure, shortened: as §3
Rattus norvegicus [29] = assay: Analgesic activity in chronic model Wistar rat assessed as reversal of carrageenan-induced hind paw edema at 10 mg/kg, po after 180 mins by mechanical hyperalgesia test relative to celecoxib; format: functional; procedure, shortened: as §3

COc1ccc2c(c1)c(CC(=O)O)c(C)n2C(=O)c1ccc(Cl)cc1 [INDOMETHACIN]
Activity (Rattus norvegicus [1]): 2 g | Activity (Rattus norvegicus [2]): 39 mm2

Cc1ccc(-c2cc(C(F)(F)F)nn2-c2ccc(S(=O)(=O)NO[C@H](C)C(=O)O)cc2)cc1
inhibition in vivo at 10 mg/kg (Rattus norvegicus [3]): 15.3% | inhibition in vivo at 10 mg/kg (Rattus norvegicus [4]): 18.4% | inhibition in vivo at 10 mg/kg (Rattus norvegicus [5]): 6.7%

Cc1ccc(-c2cc(C(F)(F)F)nn2-c2ccc(S(=O)(=O)NOCC(=O)O)cc2)cc1 [listing 1 of 2 here]
inhibition in vivo at 10 mg/kg (Rattus norvegicus [3]): 33.2% | inhibition in vivo at 10 mg/kg (Rattus norvegicus [4]): 26% | inhibition in vivo at 10 mg/kg (Rattus norvegicus [5]): 24.7%

Cc1ccc(-c2cc(C(F)(F)F)nn2-c2ccc(S(=O)(=O)NOC(C)C(=O)O)cc2)cc1 (racemic; 16)
Activity (Rattus norvegicus [6]): 24% | Activity (Rattus norvegicus [7]): 42% | ED30 (Rattus norvegicus [8]): 5.7 mg/kg | Activity (Rattus norvegicus [9]): 43 g | Activity (Rattus norvegicus [10]): 34% | Activity (Rattus norvegicus [11]): 19% | UI (Rattus norvegicus [12]): 35 | Inhibition (Rattus norvegicus [3]): 31.1% | ED30 (Rattus norvegicus [13]): 8.4 mg/kg | UI (Rattus norvegicus [14]): 43 | inhibition in vivo at 30 mg/kg (Rattus norvegicus [15]): 43% | Inhibition (Rattus norvegicus [4]): 41% | Activity (Rattus norvegicus [16]): 23% | Activity (Rattus norvegicus [17]): 54% | Activity (Rattus norvegicus [18]): 2.4 mm2 | Activity (Rattus norvegicus [19]): 35% | Inhibition (Rattus norvegicus [5]): 17.9% | inhibition in vivo at 60 mg/kg (Rattus norvegicus [20]): 76% | Activity (Rattus norvegicus [21]): 30% | inhibition in vivo at 15 mg/kg (Rattus norvegicus [22]): 35% | Activity (Rattus norvegicus [23]): 28% | UI (Rattus norvegicus [24]): 15.8 | Activity (Rattus norvegicus [25]): 89% | Activity (Rattus norvegicus [26]): 22% | Activity (Rattus norvegicus [27]): 15% | Activity (Rattus norvegicus [28]): 59% | Activity (Rattus norvegicus [29]): 20%

Cc1ccc(-c2cc(C(F)(F)F)nn2-c2ccc(S(=O)(=O)NOCC(=O)O)cc2)cc1 [listing 2 of 2 here]
Inhibition (Rattus norvegicus [3]): 21.3% | Inhibition (Rattus norvegicus [4]): 13.1% | Inhibition (Rattus norvegicus [5]): 17.1%

CCOC(=O)CONS(=O)(=O)c1ccc(-n2nc(C(F)(F)F)cc2-c2ccc(C)cc2)cc1
inhibition in vivo at 10 mg/kg (Rattus norvegicus [3]): 23.1% | inhibition in vivo at 10 mg/kg (Rattus norvegicus [4]): 13.3% | inhibition in vivo at 10 mg/kg (Rattus norvegicus [5]): 20.6%

Cc1ccc(-c2cc(C(F)(F)F)nn2-c2ccc(S(=O)(=O)NO[C@@H](C)C(=O)O)cc2)cc1
inhibition in vivo at 10 mg/kg (Rattus norvegicus [3]): -9.3% | inhibition in vivo at 10 mg/kg (Rattus norvegicus [4]): 0.9% | inhibition in vivo at 10 mg/kg (Rattus norvegicus [5]): -6.3%

CCOC(=O)C(C)ONS(=O)(=O)c1ccc(-n2nc(C(F)(F)F)cc2-c2ccc(C)cc2)cc1 (racemic)
inhibition in vivo at 10 mg/kg (Rattus norvegicus [3]): 15.7% | inhibition in vivo at 10 mg/kg (Rattus norvegicus [4]): 23.5% | inhibition in vivo at 10 mg/kg (Rattus norvegicus [5]): 7.3%

Cc1ccc(-c2cc(C(F)(F)F)nn2-c2ccc(S(=O)(=O)NOC(C)C(=O)O)cc2)cc1 (racemic; 21)
inhibition in vivo at 10 mg/kg (Rattus norvegicus [3]): 21.8% | inhibition in vivo at 10 mg/kg (Rattus norvegicus [4]): 38.4% | inhibition in vivo at 10 mg/kg (Rattus norvegicus [5]): 16.2%

Cc1ccc(-c2cc(C(F)(F)F)nn2-c2ccc(S(=O)(=O)NOCCC(=O)O)cc2)cc1
Inhibition (Rattus norvegicus [3]): 12.8% | Inhibition (Rattus norvegicus [4]): 23.6% | Inhibition (Rattus norvegicus [5]): 11.9%

Cc1ccc(-c2cc(C(F)(F)F)nn2-c2ccc(S(N)(=O)=O)cc2)cc1 [CELECOXIB]
Activity (Rattus norvegicus [6]): 0% | Activity (Rattus norvegicus [7]): 54% | ED30 (Rattus norvegicus [8]): 23 mg/kg | Activity (Rattus norvegicus [9]): 32 g | Activity (Rattus norvegicus [10]): 34% | Activity (Rattus norvegicus [11]): 26% | UI (Rattus norvegicus [12]): 49.4 | inhibition in vivo at 10 mg/kg (Rattus norvegicus [3]): 18.6% | ED30 (Rattus norvegicus [13]): > 30 mg/kg | UI (Rattus norvegicus [14]): 80.6 | inhibition in vivo at 30 mg/kg (Rattus norvegicus [15]): 19% | inhibition in vivo at 10 mg/kg (Rattus norvegicus [4]): 24.2% | Activity (Rattus norvegicus [16]): 24% | Activity (Rattus norvegicus [17]): 34% | Activity (Rattus norvegicus [18]): 8.2 mm2 | Activity (Rattus norvegicus [19]): 0% | inhibition in vivo at 10 mg/kg (Rattus norvegicus [5]): 12.3% | inhibition in vivo at 60 mg/kg (Rattus norvegicus [20]): 55% | Activity (Rattus norvegicus [21]): 0% | inhibition in vivo at 15 mg/kg (Rattus norvegicus [22]): 18% | Activity (Rattus norvegicus [23]): 0% | UI (Rattus norvegicus [24]): 44.4 | Activity (Rattus norvegicus [25]): 24% | Activity (Rattus norvegicus [26]): 17% | Activity (Rattus norvegicus [27]): 0% | Activity (Rattus norvegicus [28]): 3% | Activity (Rattus norvegicus [29]): 0%

Cc1ccc(-c2cc(C(F)(F)F)nn2-c2ccc(S(=O)(=O)NOCCC(=O)[O-])cc2)cc1.[Na+]
Inhibition (Rattus norvegicus [3]): 33.9% | inhibition in vivo at 10 mg/kg (Rattus norvegicus [4]): 32% | Inhibition (Rattus norvegicus [5]): 24.9%
